# Measured values as given in ChEMBL document CHEMBL1144182, “Antimicrobial and cytotoxic arylazoenamines. Part III: antiviral activity of selected classes of arylazoenamines” (Bioorg Med Chem, 2008).
# pEC50: −log10 of the molar value. Activity calls are given as the source filed them. The rule behind the calls is not given here.
# Key:
# [1] = Cytotoxicity against mock-infected MDBK cells assessed as reduction in cell viability after 96 hrs by MTT assay; type: cell-based, Bos taurus; conditions: cattle
# How it was run: (§1)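 Cytotoxicity run in parallel with the antiviral assays. MDBK seeded at 6 × 10^5 and BHK at 1 × 10^6 cells/mL in maintenance medium with or without serial compound dilutions. Incubated 48–96 h at 37 °C, 5% CO2, then viability read by MTT. CC50 is the concentration reducing mock-infected cell viability by 50%.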
# [2] = tested on: Human immunodeficiency virus 1; test: Antiviral activity against HIV1 infected in MT4 cells assessed as virus-induced cytopathogenicity after 4 days; type: functional, organism-based
# Coxsackievirus B2 = test: Antiviral activity against CVB2 infected in Vero76 cells assessed as reduction in virus plaque formation after 4 days by MTT assay; type: functional, organism-based; conditions: Enterovirus B, Vero 76, 96 h
# [3] = Cytotoxicity against mock-infected BHK cells assessed as reduction in cell viability after 96 hrs by MTT assay; type: cell-based, Mesocricetus auratus; conditions: hamster; how it was run: as §1
# Yellow fever virus = test: Antiviral activity against YFV infected in BHK21 cells assessed as protection against virus-induced cytopathogenicity after 4 days by MTT assay; type: functional, organism-based; conditions: BHK-21, 96 h
# How it was run: (§2)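 MDBK (BVDV) or BHK-21 (YFV) cells were seeded at 3 × 10^4 or 5 × 10^4 cells/well respectively and grown overnight to confluent monolayers at 37 °C in 5% CO2. Monolayers were infected at m.o.i. 0.01 in serum-free medium. After 1 h, MEM Earle's with 1% FCS was added, with or without serial compound dilutions. After 3–4 days at 37 °C, viability was read by MTT. EC50 was taken as 50% protection from virus-induced cytopathogenicity.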
# [4] = tested on: Bovine viral diarrhea virus 1; test: Antiviral activity against BVDV infected in MDBK cells assessed as protection against virus-induced cytopathogenicity after 4 days by MTT assay; type: functional, organism-based; conditions: Bovine viral diarrhea virus isolates and strains, 96 h; how it was run: as §2
# [5] = Cytotoxicity against mock-infected african green monkey Vero76 cells assessed as reduction in cell viability after 96 hrs by MTT assay; type: cell-based, Vero; conditions: chlorocebus sabaeus
# Vaccinia virus = test: Antiviral activity against VV infected in Vero76 cells assessed as reduction in virus plaque formation after 4 days by MTT assay; type: functional, organism-based; conditions: Orthopoxvirus vaccinia; Vero 76
# Poliovirus 1 = test: Antiviral activity against Sb1 virus infected in Vero76 cells assessed as reduction in virus plaque formation after 4 days by MTT assay; type: functional, organism-based; conditions: Enterovirus C, Sabin, Vero 76, 96 h
# [6] = Cytotoxicity against mock-infected human MT4 cells assessed as reduction in cell viability after 96 hrs by MTT assay; type: cell-based
# How it was run: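 Exponentially growing MT-4 cells seeded at 1 × 10^5 cells/mL in RPMI-1640 with 10% FCS, penicillin and streptomycin, with or without serial compound dilutions. Incubated at 37 °C, 5% CO2; viability read by MTT after 96 h. CC50 is the concentration reducing mock-infected cell viability by 50%.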
# [7] = tested on: Vesicular stomatitis virus; test: Antiviral activity against VSV infected in Vero76 cells assessed as reduction in virus plaque formation after 4 days by MTT assay; type: functional, organism-based; conditions: Vero 76
# [8] = tested on: Respiratory syncytial virus; test: Antiviral activity against RSV infected in Vero76 cells assessed as reduction in virus plaque formation after 4 days by MTT assay; type: functional, organism-based; conditions: human respiratory syncytial virus, Vero 76, 96 h
Structure (SMILES),CC50 at 96 h [1] [µM],Activity [2],pEC50 (Coxsackievirus B2),CC50 at 96 h [3] [µM],pEC50 (Yellow fever virus),pEC50 [4],CC50 at 96 h [5] [µM],Activity (Vaccinia virus),pEC50 (Poliovirus 1),CC50 at 96 h [6] [µM],Activity [7],pEC50 [8]
CN1C=C(/N=N/c2ccc(F)cc2)CCC1,48,inactive,4.28,90,< 4.05,< 4.32,77,inactive,< 4.11,≥ 100,inactive,4.52
CN1C=C(/N=N/c2ccc([N+](=O)[O-])cc2)CCC1,62,inactive,< 4.00,> 100,< 4.00,4.96,> 100,inactive,< 4.00,> 100,inactive,< 4.00
Fc1ccc(N2CCN(/C=C/N=N/c3ccccc3)CC2)cc1,13,inactive,5.30,50,4.70,< 4.89,35,inactive,< 4.46,17,inactive,5.05
CN1C=C(/N=N/c2ccc(Cl)c(Cl)c2)CCC1,73,inactive,4.85,38,< 4.42,5.15,> 100,inactive,< 4.00,43,inactive,< 4.00
CN1C=C(/N=N/c2ccc(Br)c(C(F)(F)F)c2)CCC1,> 100,inactive,4.40,> 100,< 4.00,4.40,80,inactive,< 4.10,50,inactive,< 4.10
CN1C=C(/N=N/c2cccc(Cl)c2)CCC1,87,inactive,4.47,85,< 4.07,4.92,75,inactive,< 4.12,> 100,inactive,4.40
Clc1ccc(/N=N\C2=C3CCCN3CCC2)cc1Cl,67,inactive,4.52,61,< 4.21,< 4.17,> 100,inactive,4.35,26,inactive,< 4.00
FC(F)(F)c1cccc(N2CCN(/C=C/N=N/c3ccccc3)CC2)c1,9,inactive,< 4.96,43,5.05,< 5.05,11,inactive,< 4.96,30,inactive,5.40
Clc1ccc(/N=N\C2=C3CCCCN3CCC2)cc1Cl,30,inactive,4.42,54,< 4.27,< 4.52,> 100,inactive,< 4.00,35,inactive,< 4.00
FC(F)(F)c1cc(/N=N/C=C2\CCCN2Cc2ccccc2)ccc1Cl,14,inactive,4.52,22,< 4.66,< 4.85,80,inactive,< 4.10,20,inactive,< 4.10
C(=C\N1CCN(c2ccccc2)CC1)/N=N/c1ccccc1,5,inactive,5.30,60,4.38,< 5.30,50,inactive,< 4.30,15,inactive,4.96
CN1/C(=C\N=N\c2ccc(Cl)cc2)C(C)(C)c2ccccc21,72,inactive,< 4.00,21,< 4.68,< 4.14,> 100,inactive,< 4.00,55,inactive,< 4.00
Clc1ccc(/N=N/C=C/N2CCCC2)cc1,30,inactive,5.40,> 100,4.34,< 4.52,22,inactive,< 4.66,61,inactive,< 4.66
c1ccc2c(N=NC3=C4CCCN4CCC3)nncc2c1,> 100,inactive,< 4.00,> 100,< 4.00,< 4.00,> 100,inactive,< 4.00,52,inactive,5.15
C(=C\N1CCCC1)/N=N/c1ccccc1,63,inactive,5.40,82,< 4.09,< 4.20,70,inactive,< 4.15,8,inactive,4.52
Clc1ccc(/N=N\C2=C3CCCN3CCC2)cc1,30,inactive,5.00,34,< 4.47,< 4.52,75,inactive,4.70,> 100,inactive,< 4.12
COc1ccc(/N=N/C=C2\CCCN2C)cc1,67,inactive,5.30,77,< 4.11,4.74,100,inactive,< 4.00,> 100,inactive,< 4.00
CN1C=C(/N=N/c2cc(C(F)(F)F)cc(C(F)(F)F)c2)CCC1,64,inactive,< 4.00,82,< 4.09,< 4.19,> 100,inactive,< 4.00,> 100,inactive,< 4.00
CN1C=C(/N=N/c2ccc(Cl)c(C(F)(F)F)c2)CCC1,28,inactive,4.47,44,< 4.36,–,90,inactive,< 4.05,62,inactive,< 4.05
O=c1cnn([C@@H]2O[C@H](CO)[C@@H](O)[C@H]2O)c(=O)[nH]1 [6-AZAURIDINE],> 100,–,< 4.70,> 100,4.59,< 4.00,20,–,< 4.70,2,–,5.92
CN1C=C(/N=N/c2cccc(Br)c2)CCC1,> 100,inactive,4.57,> 100,–,4.72,> 100,inactive,< 4.00,> 100,inactive,4.74
C[C@@]1(O)[C@H](O)[C@@H](CO)O[C@H]1n1cnc2c(=O)[nH]c(N)nc21 [2'-B-METHYL-GUANOSINE],> 100,–,4.70,90,6.00,5.77,> 100,–,< 4.00,> 100,–,< 4.00
